The source made the active and inactive calls. The calls are words filed in the database; no cut-off is given here.
Columns and labels:
A549/CDDP [1] = assay: Inhibition of ERK phosphorylation in human A549/CDDP cells at 0.6 to 1.2 uM after 24 hrs by Western blot method; assay type: cell-based
Method in brief: (§1)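 Cells were plated at 1 × 10^6/well overnight, then treated 24 h with vehicle DMSO (0.1%, v/v) or compound (A549, 2.1 or 4.2 µM; A549/DDP, 0.6 or 1.2 µM). Lysis was at 4 °C. Lysates were run on SDS-PAGE (7.5% gel, 20 µg/lane) and immunoblotted with ECL detection; phospho-Akt Ser473 and phospho-ERK Thr202/Tyr204 were probed. Bands were normalized to GAPDH (TrxR, Trx) or β-actin. Three independent experiments were run.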

A549/CDDP [2] = assay: Induction of ROS generation in human A549/CDDP cells 2.1 to 4.2 uM after 60 mins by DHE staining-based fluorescence assay; assay type: functional, cell-based
Method in brief: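 A549 or A549/DDP cells were treated in triplicate for 60 min with vehicle DMSO (0.1%, v/v) or a range of compound concentrations. Cells were stained with dihydroethidium, and intracellular ROS fluorescence was read on a microplate reader at 300 and 610 nm. Three independent experiments were run.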

A549/CDDP [3] = assay: Effect on NFkappaB expression in human A549/CDDP cells at 0.6 to 1.2 uM after 24 hrs by Western blot method; assay type: functional, cell-based; method in brief: as §1
A549 = assay: Induction of apoptosis in human A549 cells assessed as increase in cleaved caspase 3 level at 2.1 to 4.2 uM after 24 hrs by Western blot method; assay type: functional, cell-based; method in brief: as §1
A549/CDDP [4] = assay: Anticancer activity against human A549/CDDP cells xenografted in BALB/c nude mouse assessed as tumor growth inhibition at 20 mg/kg, ip administered daily for 15 consecutive days measured every 3 days; assay type: functional; conditions: read-out: TGI
Method in brief: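 Both sexes of athymic BALB/c nude mice (4-5 weeks) were inoculated subcutaneously with A549/DDP cells (1 × 10^7/mouse). Once tumors reached 180-200 mm3, mice were randomized (n = 8). They received ip dosing daily for 15 consecutive days, with vehicle PBS/DMSO/cremophor-EL (8:1:1). Tumors were measured by caliper and volume was taken as width2 × length/2. Growth inhibition was taken from tumor weight (w/w).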

[5] = Acute toxicity in ICR mouse assessed as survival at 450 mg/kg, ip measured on day 14; assay type: organism-based; conditions: in vivo
Method in brief: (§2)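 Male and female ICR mice (7 weeks), randomized, 10 per group, given one intraperitoneal dose at 200, 250, 300, 350, 400 or 450 mg/kg. Animals were watched for abnormal behaviour and deaths up to two weeks. Deaths were tallied at 1 h, 4 h, day 3 and days 4-14, with survival on day 14. LD50 was calculated with 95% confidence limits.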

[6] = Acute toxicity in ICR mouse assessed as mortality at 200 to 450 mg/kg, ip measured at 1 hr post treatment; assay type: organism-based; conditions: in vivo; method in brief: as §2
[7] = target: RAC-alpha serine/threonine-protein kinase (Homo sapiens) (UniProt P31749); assay: Inhibition of Akt phosphorylation in human A549/CDDP cells at 0.6 to 1.2 uM after 24 hrs by Western blot method; assay type: cell-based; method in brief: as §1
Sequence of RAC-alpha serine/threonine-protein kinase (Homo sapiens) (P31749 whole entry): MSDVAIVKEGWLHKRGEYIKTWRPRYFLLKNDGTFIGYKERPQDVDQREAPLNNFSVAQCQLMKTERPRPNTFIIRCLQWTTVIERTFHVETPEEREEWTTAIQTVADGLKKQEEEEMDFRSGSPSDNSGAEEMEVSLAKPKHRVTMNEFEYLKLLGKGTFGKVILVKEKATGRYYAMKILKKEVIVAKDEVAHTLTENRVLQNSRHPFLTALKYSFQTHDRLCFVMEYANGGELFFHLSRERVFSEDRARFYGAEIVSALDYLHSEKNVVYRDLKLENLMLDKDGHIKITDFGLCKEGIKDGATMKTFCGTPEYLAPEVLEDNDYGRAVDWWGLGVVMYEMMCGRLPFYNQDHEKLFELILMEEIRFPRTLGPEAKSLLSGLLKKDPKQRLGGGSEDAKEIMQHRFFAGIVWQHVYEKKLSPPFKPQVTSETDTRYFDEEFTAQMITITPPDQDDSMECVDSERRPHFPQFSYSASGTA

[8] = target: ATP-dependent translocase ABCB1 (Homo sapiens, UniProt P08183); assay: Inhibition of P-gp ATPase activity in human A549/CDDP cells at 40 uM by luminescence assay (reference value: 706683 +/- 23554 RLU); assay type: cell-based
Sequence of ATP-dependent translocase ABCB1 (P08183 whole entry): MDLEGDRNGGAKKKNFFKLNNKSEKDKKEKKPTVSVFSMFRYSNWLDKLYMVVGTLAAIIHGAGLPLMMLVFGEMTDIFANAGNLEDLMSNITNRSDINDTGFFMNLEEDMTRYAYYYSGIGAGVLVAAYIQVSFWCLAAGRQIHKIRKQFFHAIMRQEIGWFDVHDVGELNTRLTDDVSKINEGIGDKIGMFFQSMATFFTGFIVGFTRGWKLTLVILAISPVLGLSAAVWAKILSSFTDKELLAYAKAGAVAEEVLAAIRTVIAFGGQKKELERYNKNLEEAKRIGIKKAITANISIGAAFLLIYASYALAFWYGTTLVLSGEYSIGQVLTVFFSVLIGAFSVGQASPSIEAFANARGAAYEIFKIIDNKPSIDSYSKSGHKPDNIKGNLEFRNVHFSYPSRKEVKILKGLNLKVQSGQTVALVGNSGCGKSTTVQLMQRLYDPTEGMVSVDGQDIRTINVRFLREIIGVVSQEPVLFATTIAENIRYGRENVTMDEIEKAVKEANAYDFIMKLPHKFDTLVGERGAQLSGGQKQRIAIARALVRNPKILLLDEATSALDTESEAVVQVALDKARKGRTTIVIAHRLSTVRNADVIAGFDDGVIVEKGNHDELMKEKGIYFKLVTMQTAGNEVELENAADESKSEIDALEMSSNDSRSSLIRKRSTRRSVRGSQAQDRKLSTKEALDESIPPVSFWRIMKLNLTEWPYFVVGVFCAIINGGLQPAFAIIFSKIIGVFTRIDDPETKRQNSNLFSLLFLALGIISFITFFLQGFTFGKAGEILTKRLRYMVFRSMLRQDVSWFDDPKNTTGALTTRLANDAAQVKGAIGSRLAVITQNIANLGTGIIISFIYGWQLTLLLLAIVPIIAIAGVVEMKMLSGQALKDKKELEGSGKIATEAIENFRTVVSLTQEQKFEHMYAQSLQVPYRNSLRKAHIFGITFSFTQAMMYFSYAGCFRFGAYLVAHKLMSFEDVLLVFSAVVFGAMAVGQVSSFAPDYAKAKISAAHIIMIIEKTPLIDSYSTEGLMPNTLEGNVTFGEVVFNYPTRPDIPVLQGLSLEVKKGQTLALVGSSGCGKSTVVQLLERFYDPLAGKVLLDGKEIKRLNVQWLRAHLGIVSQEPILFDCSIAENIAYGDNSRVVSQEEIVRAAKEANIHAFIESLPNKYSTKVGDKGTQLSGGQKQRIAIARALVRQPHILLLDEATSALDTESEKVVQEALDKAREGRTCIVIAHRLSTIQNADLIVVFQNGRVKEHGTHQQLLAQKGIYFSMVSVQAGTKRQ

A549/CDDP [9] = assay: Induction of apoptosis in human A549/CDDP cells assessed as increase in Bax expression at 0.6 to 1.2 uM after 24 hrs by Western blot method; assay type: functional, cell-based; method in brief: as §1

## COc1cc(/C=C/C(=O)/C=C/c2nc(C)c(C)nc2C)ccc1O
A549/CDDP [1]
  inhibition: Active
A549/CDDP [2]
  Activity: Active
A549/CDDP [3]
  Activity: inactive
A549
  Activity: Active
A549/CDDP [4]
  inhibition in vivo at 20 mg/kg: 36%
[5]
  survival at 14 day: 0%
[6]
  Activity: Non-Toxic
[7]
  inhibition: Active
[8]
  Activity: 761592 RLU
A549/CDDP [9]
  Activity: Active

Reference: ChEMBL document CHEMBL4428026, “Discovery of New Monocarbonyl Ligustrazine-Curcumin Hybrids for Intervention of Drug-Sensitive and Drug-Resistant Lung Cancer” (J Med Chem, 2016)
